The source made the active and inactive calls. The calls are words filed in the database; no cut-off is given here.
Assays:
[1] = system: Human immunodeficiency virus 1; assay: Antiviral activity against Human immunodeficiency virus 1 assessed as inhibition of viral replication; assay type: functional, organism-based
Method in brief: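 NL4-3 mutant panel (D36G T20-sensitive; five T20-resistant NHR variants) infecting MT-2 cells with peptides at graded concentrations. p24 measured by ELISA on day 4. Run in triplicate as mean ± SD; IC50 and fold change vs D36G.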

TZM-b1 = assay: (§1) Inhibition of HIV1 Envelope glycoprotein-mediated cell-cell fusion expressed in human HL2/3 cells coincubated with human TZM-b1 cells after 6 to 8 hrs by luciferase assay; assay type: cell-based; settings: Human immunodeficiency virus 1
[2] = as §1; assay type: cell-based; settings: Human immunodeficiency virus 1, TZM-b1

Row | SMILES | IC50 [2] | inhibition (TZM-b1) | further results
1 | Cc1ccc(C)n1-c1ccc(O)c(C(=O)O)c1 | – | – | EC50 [1]: 0.69 µM
2 | Cc1cc(C(=O)O)c(C)n1-c1ccc(O)c(C(=O)O)c1 | – | inactive | –
3 | Cc1cc(C(=O)O)c(C)n1-c1ccc(C(=O)O)c(O)c1 | – | inactive | –

More lines, main results first:

Row | IC50 [2] | SMILES | inhibition (TZM-b1) | further results
4 | > 100 µM | Cc1ccc(C)n1-c1ccc(OCC(=O)O)c(C(=O)O)c1 | – | –
5 | > 100 µM | Cc1ccc(C)n1-c1ccc(C(=O)O)c(OCC(=O)O)c1 | – | –

— ChEMBL document CHEMBL2321797 (J Med Chem, 2013)
